Shown are actives, neighbours in structure and some others; about 2.1% of the full set was active somewhere.
NOD2 RIPK2 PPI – inhibitors of human NOD2-RIPK2 interaction. CHO BLA complementation NOD2-RIPK2, CCF4 ratio. inhibition, % at 4.98 µM. 360,000 compounds, 0.38% hits. AID 624267; in the data active means inhibition above about 21%;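 further: 0% = vehicle only and 100% = reference blocker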
TLR9-MyD88 inh – TLR9-MyD88 interaction inhibition. Q9NR96+Q99836. CHO BLA complementation TLR9-MyD88, CCF4 FRET ratio. inhibition, % at 4.98 µM. 340,000 compounds, 0.21% hits;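 active means inhibition above the mean over all tested compounds plus 3 SD, cut at about 21% in these data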;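 further: 0% = DMSO only wells and 100% = clavulanate BLA inhibitor control wells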
beta cell repl – MIN6 beta-cell proliferation induction; 330,000 compounds, 0.29% hits; MIN6 cells proliferation, ATPlite luminescence, 48 h; cells starved in 0.2% serum; 100% = growth in 10% serum; proliferation, % at 10 µM;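 active means compounds whose signal lies at least 3.5 SD above the mean of all wells on their plate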;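 further: 0% = DMSO-treated cells in low-serum medium and 100% = 10% serum control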
MC4R barr agon – agonists of human melanocortin 4 receptor (MC4R) beta-arrestin; P32245; U2OS MC4R beta-arrestin complementation, luminescence; percent of melanotan II response, DMSO zero; activation, % at 8.9 µM; 360,000 compounds, 0.98% hits; AID 540308;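 active means activation above a per-plate cutoff, the mean activation of sample wells on that plate plus 3 SD, cut at about 8% in these data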
TLR4-MyD88 BLA – inhibitors of human TLR4-MyD88 binding; 200,000 compounds, 0.18% hits; inhibition, % at 8.4 µM; HeLa CL3-4 TLR4/MyD88 BLA complementation, FRET ratio; O00206+Q99836; AID 861; in the data active means inhibition above about 25%;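 further: 0% = vehicle and 100% = reference inhibitor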
Target sequence (O00206 whole entry, looked up): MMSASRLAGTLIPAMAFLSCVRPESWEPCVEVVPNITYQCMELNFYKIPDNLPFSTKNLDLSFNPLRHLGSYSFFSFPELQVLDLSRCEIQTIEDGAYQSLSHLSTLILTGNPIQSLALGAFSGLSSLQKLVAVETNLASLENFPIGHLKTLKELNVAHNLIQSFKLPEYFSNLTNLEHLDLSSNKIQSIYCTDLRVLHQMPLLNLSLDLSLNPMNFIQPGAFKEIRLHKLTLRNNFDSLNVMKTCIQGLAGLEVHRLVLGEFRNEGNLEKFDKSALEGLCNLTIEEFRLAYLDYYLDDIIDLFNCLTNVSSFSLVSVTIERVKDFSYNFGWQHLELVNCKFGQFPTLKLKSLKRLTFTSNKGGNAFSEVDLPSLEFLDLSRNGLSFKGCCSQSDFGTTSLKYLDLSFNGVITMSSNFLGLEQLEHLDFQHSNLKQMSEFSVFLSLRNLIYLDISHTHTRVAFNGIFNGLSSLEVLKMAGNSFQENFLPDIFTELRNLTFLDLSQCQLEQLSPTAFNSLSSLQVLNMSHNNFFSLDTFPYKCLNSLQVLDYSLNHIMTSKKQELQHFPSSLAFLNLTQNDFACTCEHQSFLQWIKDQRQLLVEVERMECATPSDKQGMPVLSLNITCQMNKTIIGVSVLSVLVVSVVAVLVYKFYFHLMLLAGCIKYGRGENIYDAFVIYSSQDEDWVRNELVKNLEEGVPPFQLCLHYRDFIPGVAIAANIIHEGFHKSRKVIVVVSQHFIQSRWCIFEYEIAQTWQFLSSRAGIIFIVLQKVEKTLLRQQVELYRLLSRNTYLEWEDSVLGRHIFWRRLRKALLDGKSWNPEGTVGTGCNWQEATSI
Target sequence (Q99836 whole entry, looked up): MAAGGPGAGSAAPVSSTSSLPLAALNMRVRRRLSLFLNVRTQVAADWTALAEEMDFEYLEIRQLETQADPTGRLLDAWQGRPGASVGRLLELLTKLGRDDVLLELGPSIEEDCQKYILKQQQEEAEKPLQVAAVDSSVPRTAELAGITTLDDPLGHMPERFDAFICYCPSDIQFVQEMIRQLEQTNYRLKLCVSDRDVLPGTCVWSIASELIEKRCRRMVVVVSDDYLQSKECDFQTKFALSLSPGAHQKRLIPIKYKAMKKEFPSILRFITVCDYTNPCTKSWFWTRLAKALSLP
MC4R antagonist – human MC4R antagonism in cAMP assay. MC4R-expressing cells, MTII-stimulated cAMP, LANCE TR-FRET. AID 540295. 360,000 compounds, 0.48% hits. inhibition, % at 6.5 µM. P32245;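 active means inhibition above its plate's cutoff, the mean of tested wells on that plate plus 3 SD, cut at about 29% in these data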;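 further: 0% = Melanotan II alone and 100% = Melanotan II plus saturating MCL0020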
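System: U2OS-MC4R stable cell line; Technique: Eu-cAMP/anti-cAMP TR-FRET, emission 671 nm; Repeats: single well per compound; Also added: Melanotan II; Dosing: one concentration, 6.5 µM nominal; Schedule: 30-min compound, 1-h challenge, 1-h detection, room temperature.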
MC4R barr ag – human MC4R beta-arrestin agonism confirmation | shares compounds with MC4R barr agon | U2OS MC4R beta-arrestin recruitment, luminescence; scaled DMSO 0%, Melanotan II 100% | activation, % at 8.9 µM | 2,400 compounds, 31% hits | AID 602192;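 active means mean activation across replicates above the hit cutoff set in the earlier primary screen, cut at about 8% in these data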
MOR DOR agonist – activates mu-delta opioid heterodimer, MC4R agonist counter-screen; AID 602194; 2,400 compounds, 5.8% hits; U2OS PathHunter beta-arrestin, beta-gal luminescence; percent of deltorphin B response, DMSO zero; shares compounds with MC4R barr agon; activation, % at 9.2 µM;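 active means mean activation across replicates exceeds the hit threshold derived in the earlier primary screen, cut at about 18% in these data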;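 further: 100% = deltorphin B at 0.9 µM final and 0% = DMSO alone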
NOD2-RIPK2 conf – NOD2-RIPK2 interaction inhibition confirmed. shares compounds with NOD2 RIPK2 PPI. CHO cells, NOD2-RIPK2 BLA complementation, CCF4 FRET. inhibition, % at 4.98 µM. 1,200 compounds, 70% hits. AID 624370;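 active means mean inhibition across replicates above a set limit taken from the earlier primary screen, cut at about 21% in these data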;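 further: 0% = DMSO-only wells and the high end = clavulanate BLA-blocked wells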
NOD2 BLA counter – counter-screen for NOD2-RIPK2 interaction inhibitors: BLA reporter | shares compounds with NOD2 RIPK2 PPI | CHO BLA reporter, CCF4 FRET ratio, counterscreen | inhibition, % at 4.98 µM | 1,200 compounds, 57% hits | AID 624371;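 active means mean inhibition above the low-control mean inhibition plus three low-control SD, cut at about 11% in these data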;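 further: 0% = DMSO only wells and 100% = clavulanate high control wells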
The depositor's hits bear a star; / = not tested or not shown; ! = a repeat was not active.

SMILES	NOD2 RIPK2 PPI	TLR9-MyD88 inh	beta cell repl	MC4R barr agon	TLR4-MyD88 BLA	MC4R antagonist	MC4R barr ag	MOR DOR agonist	others
CCc1ccc(C2CC(c3ccc(F)cc3)Nc3nc(N)nn32)cc1 (configuration not stated)	4	7	4	25*	-2	4	17*	1
COc1ccc(NC(=O)CC(C)C)c(OC)c1	-10	-8	2	-1	-4	2	/	/
O=C(/C=C/c1cccs1)c1ccc([N+](=O)[O-])cc1	-1	3	-3	11*	/	6	1	7
O=C(COC(=O)/C=C/c1ccc([N+](=O)[O-])cc1)NC(c1ccccc1)c1ccccc1	-5	5	0	12*	11	5	2	1
Cc1ccc(C(=O)c2ccccc2C(=O)OCC(=O)NCCc2ccc(Cl)cc2Cl)cc1	-4	2	-3	0	-1	3	/	/
CN1CCN(c2nc(-c3ccc(Cl)s3)cs2)CC1	-2	0	-1	2	-17	15	/	/
CCNC(=O)CC1C(=O)N(C)C(=S)N1NC(=O)c1ccc(Cl)cc1 (configuration not stated)	4	2	-1	0	0	5	/	/
CN(Cc1ccon1)C(=O)C1CCC(=O)N(Cc2ccc(Cl)cc2)C1 (configuration not stated)	-2	-1	3	-3	/	10	/	/
O=C(Nc1cccc([N+](=O)[O-])c1)c1ccc(-c2ccccc2)cc1	34*	4	-1	39*	16	9	6	25*	NOD2-RIPK2 conf=6;NOD2 BLA counter=3
CN(C)c1ccccc1-c1cc(NC=O)c2ncc(-c3cccc(C(F)(F)F)c3)n2c1	-5	/	/	27*	/	-6	27*	5
O=C(Nc1nc2cc3c(cc2s1)OCO3)c1ccc(N2C(=O)CCC2=O)cc1	22*	1	0	12*	/	15	0	13	NOD2-RIPK2 conf=32*;NOD2 BLA counter=31*
CCN1CCN(Cc2ccc(NC(=O)c3cc(NC(=O)c4cc5cccc(OC)c5o4)cc(OC)c3)cc2C(F)(F)F)CC1	13	3	-7	29*!	/	0	37*	7
C[C@H](CO)N1C[C@H](C)[C@@H](CN(C)S(=O)(=O)c2ccc(F)cc2)Oc2ccc(NC(=O)C3CCCCC3)cc2C1=O	-4	-2	-5	2	/	3	/	/
CC(=O)Nc1cc(-c2cccnc2)cn2c(-c3ccc(F)cc3)cnc12	6	/	/	42*	/	12	44*	0
COc1ccc(CN(CC(=O)NCCc2ccccc2)C(=O)CCC(=O)Nc2ccccn2)cc1	-1	-1	-1	0	/	1	/	/
CC(=O)c1ccc(Cc2ccc(C(C)=O)s2)s1	-11	-8	/	11*	/	0	12*	2
O=c1[nH]c(CSc2nnc(Nc3ccccc3)s2)nc2ccccc12	-6	0	1	9.7*	/	6	2	3
Cc1cc(C)c2sc(N(CCCN(C)C)C(=O)COc3ccc(Cl)cc3)nc2c1	18	5	-5	11*	0	1	25*	18
O=C(NCc1ccccc1Cl)C1CCCN(S(=O)(=O)c2cccc3nonc23)C1 (configuration not stated)	-13	-4	0	0	/	4	/	/
Cc1cc(C)c(C)c(OCCCCN2CCCCC2)c1	3	3	-4	0	/	2	/	/
CCOc1ccccc1CNC(=O)C1CCN(c2nnc(C)c3c(C)n(-c4ccc(C)cc4)nc23)CC1	37*	-6	-7	10*	/	3	4	9	NOD2-RIPK2 conf=35*;NOD2 BLA counter=12*
CS(=O)(=O)N(CCc1ccccc1)CC(=O)N1CCN(c2ccc(F)cc2)CC1	-17	-2	-1	0	-1	4	/	/
Cc1ccc(C(C(=O)NC2CCCCC2)N(C(=O)Cc2c[nH]c3ccccc23)c2ccccc2)o1 (configuration not stated)	1	-8	-5	12*	-2	-6	6	10
COc1ccc(NC(=O)c2cc(-c3ccc(C)cc3O)n[nH]2)c(OC)c1	5	9	0	10*	/	15	-2	4
COc1ccc2nc(NC(=O)C3CCCN(S(=O)(=O)c4cccc5nonc45)C3)sc2c1 (configuration not stated)	-7	3	-1	0	-2	13	/	/
SMILES	NOD2 RIPK2 PPI	TLR9-MyD88 inh	beta cell repl	MC4R barr agon	TLR4-MyD88 BLA	MC4R antagonist	MC4R barr ag	MOR DOR agonist	others
Cc1cc(O)c(-c2cc(C(=O)NCc3ccc4c(c3)OCO4)[nH]n2)cc1C	-9	0	2	1	-14	2	/	/
Cc1ccc2cc3c(=O)n(C)cc(C=O)c3nc2c1	2	1	/	-1	/	-2	/	/
COc1ccc(CN(C)C(=O)CNC(=O)Cc2cccc3ccccc23)c(OC)c1OC	-3	-8	3	-2	/	8	/	/
O=C(CSc1ncnc2c1oc1ccccc12)c1cccs1	-5	-3	-4	13*	14	21	1	5
COc1ccc(CCN2C(=O)C(Oc3ccccc3)C2c2ccc3c(c2)OCO3)cc1 (configuration not stated)	0	-7	0	18*	-15	7	0	3
CCCCCCn1c(C)nc2c(c1=O)c1nc3ccccc3nc1n2/N=C/c1ccco1	1	7	-6	25*	-9	-1	0	2
COc1ccc(C(=O)Nc2ccc(OCc3ccccc3)cc2)cc1[N+](=O)[O-]	-6	-8	-4	30*	9	0	10*	7
CCCCNC(=O)COC(=O)c1c2c(nc3ccccc13)CCC2	2	3	-4	-2	/	9	/	/
O=C(COc1ccccc1[N+](=O)[O-])Nc1ccc2c(c1)CCC2	0	9	-5	13*	/	2	2	3
